ChEMBL document CHEMBL1146312, “Synthesis of OSW saponin analogs with modified sugar residues and their antiproliferative activities” (Bioorg Med Chem Lett, 2007)
pIC50: −log10 of the molar value.

Key:
Format in all cases: functional, cell-based
HeLa = test: Antiproliferative activity against human HeLa cells
Outline: (§1)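 Proliferation of human RKO colon carcinoma, Jurkat T-cell leukemia and HeLa cervical cancer cells was followed by [3H]-thymidine incorporation. IC50 values were taken from this read-out.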

Jurkat = test: Antiproliferative activity against human Jurkat cells; outline: as §1
RKO = test: Antiproliferative activity against human RKO cells; outline: as §1

## CCCCCCCCCCCCOC(=O)[C@@H](C)[C@@]1(O)[C@@H](O[C@@H]2OC[C@H](O)[C@H](O)[C@H]2OC(C)=O)C[C@H]2[C@@H]3CC=C4C[C@@H](O)CC[C@]4(C)[C@H]3CC[C@@]21C
HeLa
  pIC50: 5.92
Jurkat
  pIC50: 7.11

## C=CCO[C@@H]1[C@@H](OC(C)=O)[C@H](O[C@H]2C[C@H]3[C@@H]4CC=C5C[C@@H](O)CC[C@]5(C)[C@H]4CC[C@]3(C)[C@@]2(O)[C@H](C)C(=O)OCCCCCCCCCCCC)OC[C@@H]1O
HeLa
  pIC50: 5.96
RKO
  pIC50: 5.77

## CCCCCCCCCCCCOC(=O)[C@@H](C)[C@@]1(O)[C@@H](O[C@@H]2OC[C@H](O)[C@H](O[C@@H]3OC[C@@H](O)[C@H](O)[C@H]3OC(=O)c3ccc(OC)cc3)[C@H]2OC(C)=O)C[C@H]2[C@@H]3CC=C4C[C@@H](O)CC[C@]4(C)[C@H]3CC[C@@]21C
HeLa
  pIC50: 7.15
RKO
  pIC50: 9.15
Jurkat
  pIC50: 7.82
